Experiment [1] addresses Sigma non-opioid intracellular receptor 1 (Cavia porcellus, UniProt Q60492). The experiment in a line: Displacement of [3H]-(+)-pentazocine from sigma 1 receptor in guinea pig cerebral cortex membranes after 120 mins by scintillation counting analysis. The arrangement: species or system Membrane. (In general: In a radioligand displacement assay an active substance lowers the binding of a labelled ligand.)

The nature of experiment [2]: Selectivity ratio of Ki for sigma 2 receptor in rat liver membranes to Ki for sigma 1 receptor in guinea pig cerebral cortex membranes. The experiment is classed as cell membranes. Put shortly: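 Ratio computed as Ki at S2R (rat liver, [3H]-DTG with S1R masked by (+)-pentazocine) divided by Ki at S1R (guinea pig cortex, [3H](+)-pentazocine). Both Ki values come from Cheng-Prusoff conversion of IC50s from 120 min displacement assays, each the mean of three experiments.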

Experiment [3] can be described thus: Displacement of [3H]-DTG from sigma 2 receptor in rat liver membranes after 120 mins by scintillation counting analysis. It is filed as cell membranes, Membrane. Put shortly: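 Rat liver homogenate (150 μg) incubated 120 min at room temperature with 3 nM [3H]-DTG in 50 mM Tris-HCl pH 8.0. Excess unlabeled (+)-pentazocine masked S1R, and high unlabeled DTG defined nonspecific binding. Compound at 10^-10 to 10^-5 M final, in duplicate. Filtered through PEI-presoaked filtermats and counted by scintillation. IC50 from nonlinear regression, converted to Ki by Cheng-Prusoff; mean ± SEM of three experiments.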

Molecules are shown by their SMILES. pKi: −log10 of the molar value.

Sigma non-opioid intracellular receptor 1, sequence (Q60492 whole entry): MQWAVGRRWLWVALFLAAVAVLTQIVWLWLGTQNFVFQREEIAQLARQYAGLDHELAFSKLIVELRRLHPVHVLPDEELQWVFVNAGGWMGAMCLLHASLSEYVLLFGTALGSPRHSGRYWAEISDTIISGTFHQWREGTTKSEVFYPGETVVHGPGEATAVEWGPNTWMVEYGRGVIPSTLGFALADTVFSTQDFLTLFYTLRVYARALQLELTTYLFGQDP

What is called pKi is −log10 of the Ki, conventionally taken in molar units. Turning to `COc1cccc(C(C)CCN(C)C)c1` (stereo not given), the pKi in experiment [1] is 6.62; in experiment [3] it was 6.06. In addition, in experiment [2], the Ratio Ki came out at 3.62.
Take `CC(CCN1CCC(Cc2ccccc2)CC1)c1ccc2ccccc2c1` (racemic): the pKi is 7.72 in experiment [1] and 6.84 in experiment [3]. Also, the Ratio Ki in experiment [2] amounted to 7.6.
`COc1cccc(C(C)CCN2CCC(Cc3ccccc3)CC2)c1` (racemic): the figures for the pKi in experiment [1] and in experiment [3] were 8.54 and 7.85, respectively. Further, in experiment [2], the Ratio Ki stood at 4.83.
As for `COc1ccc(C(C)CCN2CCC(Cc3ccccc3)CC2)cc1` (racemic), the pKi in experiment [1] was 8.46; in experiment [3] it was 7.74. Also, the Ratio Ki in experiment [2] came out at 5.14.
`CC(CCN(C)C)c1ccc2ccccc2c1` (racemic): the Ratio Ki in experiment [2] was determined as 22. Besides, in experiment [3], the pKi is 7.36.
For `COc1ccc(C(C)CCN2CCOCC2)cc1` (racemic), the figures for the negative-log Ki (pKi) in experiment [1] and in experiment [3] were 7.12 and 7.17, respectively. The Ratio Ki in experiment [2] came out at 0.89.
As to `CC(CCN1CCC(Cc2ccccc2)CC1)c1ccccc1` (racemic), the Ratio Ki in experiment [2] worked out at 3.1. The compound further gave a pKi in experiment [3] of 8.19.
For `COc1cccc(C(C)CCN2CCCCC2)c1` (racemic), the pKi in experiment [1] was 7.44; in experiment [3], 7.46. For the same compound, the Ratio Ki in experiment [2] is 0.97.
As to `COc1ccc(C(C)CCN(C)C)cc1` (racemic), the pKi in experiment [1] was 6.94; in experiment [3] it was 6.59. Besides, the Ratio Ki in experiment [2] was found to be 2.2.
Taken in the same sequence, the figures for `CC(CCN1CCOCC1)c1ccc2ccccc2c1` (racemic) were 8.27, 7.48 and 6.1.
For the compound `CC(CCN1CCCCC1)c1ccc2ccccc2c1` (racemic), the figures for the pKi in experiment [1] and in experiment [3] were 8.82 and 7.30, respectively. Also, the Ratio Ki in experiment [2] was 33.3.
Turning to `CC(CCN(C)C)c1ccccc1` (racemic), the negative-log Ki (pKi) is 6.37 in experiment [1] and below 6.00 in experiment [3].
As for `COc1ccc(C(C)CCN2CCCCC2)cc1` (racemic), the pKi in experiment [1] is 7.70; in experiment [3], 7.24. Moreover, the Ratio Ki in experiment [2] was found to be 2.9.
For `CC(CCN1CCOCC1)c1ccccc1` (racemic), the pKi in experiment [1] was 7.07; in experiment [3] it was 7.15. In experiment [2], the Ratio Ki came out at 1.2.
Turning to `CC(CCN1CCCCC1)c1ccccc1` (racemic), the pKi in experiment [1] is 7.34; in experiment [3] it was 7.25. Also, the Ratio Ki in experiment [2] was found to be 1.22.
Turning to `COc1cccc(C(C)CCN2CCOCC2)c1` (racemic), the negative logarithm of the Ki (pKi) is 6.86 in experiment [1] and 7.04 in experiment [3]. For the same compound, in experiment [2], the Ratio Ki worked out at 0.67.

For the origin of these results see ChEMBL document CHEMBL3867483, “Gaining in pan-affinity towards sigma 1 and sigma 2 receptors. SAR studies on arylalkylamines” (Bioorg Med Chem, 2017).
